ChEMBL document CHEMBL4406821, “Novel dual inhibitors targeting CDK4 and VEGFR2 synergistically suppressed cancer progression and angiogenesis” (Eur J Med Chem, 2019)
The source made the active and inactive calls. The calls are words filed in the database; no cut-off is given here.

What was measured:
[1] = Clearance in Sprague-Dawley rat at 10 mg/kg, po by HPLC-MS analysis; assay type: ADME, organism-based; details: in vivo
Method in brief: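 Rats fitted with jugular vein catheters for serial blood sampling. Compound dissolved in saline with 5% (v/v) DMSO and given as a single 10 mg/kg dose iv or po after an overnight fast, n = 5 per group. Plasma isolated at once and measured by HPLC with tandem MS detection. Parameters derived by noncompartmental fitting.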

[2] = biological target: 5'-AMP-activated protein kinase catalytic subunit alpha-1 (Homo sapiens) (UniProt Q13131); test: Inhibition of recombinant full length human AMPKalpha1 at 1 uM using AMARAASAAALAR as substrate incubated for 40 mins in presence of [gamma-33P]-ATP by scintillation counting method relative to control
Method in brief: (§1)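 Kinase panel profiling at 1 μM performed by Eurofins KinaseProfiler; percent inhibition reported as mean of two independent experiments.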

[3] = biological target: Activin receptor type-1B (Homo sapiens) (UniProt P36896); test: Inhibition of recombinant human ALK4 (150 to end residues) at 1 uM using as casein substrate incubated for 40 mins in presence of [gamma-33P]-ATP by scintillation counting method relative to control; method in brief: as §1
[4] = biological target: Aurora kinase A (Homo sapiens) (UniProt O14965); test: Inhibition of recombinant full length human Aurora A at 1 uM using LRRASLG as substrate incubated for 40 mins in presence of [gamma-33P]-ATP by scintillation counting method relative to control; method in brief: as §1
[5] = biological target: Aurora kinase C (Homo sapiens) (UniProt Q9UQB9); test: Inhibition of recombinant human Aurora-C (35 to end residues) at 1 uM using AKRRRLSSLRA as substrate incubated for 40 mins in presence of [gamma-33P]-ATP by scintillation counting method relative to control; method in brief: as §1
[6] = biological target: Calcium/calmodulin-dependent protein kinase type 1G (Homo sapiens) (UniProt Q96NX5); test: Inhibition of recombinant full length human CAMKIgamma at 1 uM using KKLRRTLSFAEPG as substrate incubated for 40 mins in presence of [gamma-33P]-ATP by scintillation counting method relative to control; method in brief: as §1
[7] = biological target: Death-associated protein kinase 2 (Homo sapiens) (UniProt Q9UIK4); test: Inhibition of recombinant full length human DAPK2 at 1 uM using calmodulin as substrate incubated for 40 mins in presence of [gamma-33P]-ATP by scintillation counting method relative to control; method in brief: as §1
[8] = tested on: Epidermal growth factor receptor (Homo sapiens), P00533 [L861Q]; test: Inhibition of recombinant human EGFR L861Q mutant (696 to end residues) at 1 uM using poly(Glu, Tyr) 4:1 as substrate incubated for 40 mins in presence of [gamma-33P]-ATP by scintillation counting method relative to control
[9] = biological target: Leukocyte tyrosine kinase receptor (Homo sapiens) (UniProt P29376); test: Inhibition of recombinant human LTK (450 to end residues) at 1 uM using GEEPLYWSFPAKKK as substrate incubated for 40 mins in presence of [gamma-33P]-ATP by scintillation counting method relative to control
Method in brief: (§2)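 Tested at a single 1 uM in an outsourced commercial kinase-profiling panel, read as percent inhibition. Each value is the mean of two independent experiments.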

[10] = biological target: Insulin receptor (Homo sapiens) (UniProt P06213); test: Inhibition of recombinant human IR (1005 to 1310 residues) at 1 uM using KKKSPGEYVNIEFG as substrate incubated for 40 mins in presence of [gamma-33P]-ATP by scintillation counting method relative to control
[11] = biological target: Mitogen-activated protein kinase kinase kinase 2 (Homo sapiens) (UniProt Q9Y2U5); test: Inhibition of recombinant human full length MEKK2 at 1 uM using myelin basic protein as substrate incubated for 40 mins in presence of [gamma-33P]-ATP by scintillation counting method relative to control
[12] = biological target: G protein-coupled receptor kinase 6 (Homo sapiens) (UniProt P43250); test: Inhibition of recombinant human full length GRK6 at 1 uM using casein as substrate incubated for 40 mins in presence of [gamma-33P]-ATP by scintillation counting method relative to control; method in brief: as §2
[13] = biological target: MAP kinase-interacting serine/threonine-protein kinase 2 (Homo sapiens) (UniProt Q9HBH9); test: Inhibition of recombinant human full length MNK2 at 1 uM using myelin basic protein as substrate incubated for 40 mins in presence of [gamma-33P]-ATP by scintillation counting method relative to control
[14] = biological target: RAC-beta serine/threonine-protein kinase (Homo sapiens) (UniProt P31751); test: Inhibition of recombinant human PKBbeta (120 to end residues) at 1 uM using GRPRTSSFAEGKK as substrate incubated for 40 mins in presence of [gamma-33P]-ATP by scintillation counting method relative to control; method in brief: as §2
[15] = biological target: Serine/threonine-protein kinase PRP4 homolog (Homo sapiens) (UniProt Q13523); test: Inhibition of recombinant human PRP4 (663 to end residues) at 1 uM using casein as substrate incubated for 40 mins in presence of [gamma-33P]-ATP by scintillation counting method relative to control
[16] = biological target: Protein-tyrosine kinase 2-beta (Homo sapiens) (UniProt Q14289); test: Inhibition of recombinant human full length PYK2 at 1 uM using poly(Glu, Tyr) 4:1 as substrate incubated for 40 mins in presence of [gamma-33P]-ATP by scintillation counting method relative to control
[17] = biological target: Proto-oncogene tyrosine-protein kinase receptor Ret (Homo sapiens) (UniProt P07949); test: Inhibition of recombinant human RET (658 to end residues) at 1 uM using KKKSPGEYVNIEFG as substrate incubated for 40 mins in presence of [gamma-33P]-ATP by scintillation counting method relative to control
[18] = biological target: Tyrosine-protein kinase receptor TYRO3 (Homo sapiens) (UniProt Q06418); test: Inhibition of recombinant human RSE (451 to end residues) at 1 uM using KVEKIGEGTYGVVYK as substrate incubated for 40 mins in presence of [gamma-33P]-ATP by scintillation counting method relative to control
[19] = biological target: Serine/threonine-protein kinase WNK1 (Homo sapiens) (UniProt Q9H4A3); test: Inhibition of recombinant human WNK1 (1 to 491 residues) at 1 uM using myelin basic protein as substrate incubated for 40 mins in presence of [gamma-33P]-ATP by scintillation counting method relative to control; method in brief: as §2
[20] = biological target: PI3-kinase p110-alpha/p85-alpha (Homo sapiens) (UniProt P27986+P42336); test: Inhibition of recombinant human full length PI3K p110alpha/p85alpha at 1 uM using phosphatidylinositol 4,5-bisphosphate as substrate incubated for 40 mins in presence of [gamma-33P]-ATP by scintillation counting method relative to control; assay type: protein-complex assay
[21] = biological target: Vascular endothelial growth factor receptor 2 (Homo sapiens, UniProt P35968); details: HUVEC, 40 nM

Epidermal growth factor receptor (Homo sapiens), P00533 [L861Q], sequence (P00533 whole entry L861Q): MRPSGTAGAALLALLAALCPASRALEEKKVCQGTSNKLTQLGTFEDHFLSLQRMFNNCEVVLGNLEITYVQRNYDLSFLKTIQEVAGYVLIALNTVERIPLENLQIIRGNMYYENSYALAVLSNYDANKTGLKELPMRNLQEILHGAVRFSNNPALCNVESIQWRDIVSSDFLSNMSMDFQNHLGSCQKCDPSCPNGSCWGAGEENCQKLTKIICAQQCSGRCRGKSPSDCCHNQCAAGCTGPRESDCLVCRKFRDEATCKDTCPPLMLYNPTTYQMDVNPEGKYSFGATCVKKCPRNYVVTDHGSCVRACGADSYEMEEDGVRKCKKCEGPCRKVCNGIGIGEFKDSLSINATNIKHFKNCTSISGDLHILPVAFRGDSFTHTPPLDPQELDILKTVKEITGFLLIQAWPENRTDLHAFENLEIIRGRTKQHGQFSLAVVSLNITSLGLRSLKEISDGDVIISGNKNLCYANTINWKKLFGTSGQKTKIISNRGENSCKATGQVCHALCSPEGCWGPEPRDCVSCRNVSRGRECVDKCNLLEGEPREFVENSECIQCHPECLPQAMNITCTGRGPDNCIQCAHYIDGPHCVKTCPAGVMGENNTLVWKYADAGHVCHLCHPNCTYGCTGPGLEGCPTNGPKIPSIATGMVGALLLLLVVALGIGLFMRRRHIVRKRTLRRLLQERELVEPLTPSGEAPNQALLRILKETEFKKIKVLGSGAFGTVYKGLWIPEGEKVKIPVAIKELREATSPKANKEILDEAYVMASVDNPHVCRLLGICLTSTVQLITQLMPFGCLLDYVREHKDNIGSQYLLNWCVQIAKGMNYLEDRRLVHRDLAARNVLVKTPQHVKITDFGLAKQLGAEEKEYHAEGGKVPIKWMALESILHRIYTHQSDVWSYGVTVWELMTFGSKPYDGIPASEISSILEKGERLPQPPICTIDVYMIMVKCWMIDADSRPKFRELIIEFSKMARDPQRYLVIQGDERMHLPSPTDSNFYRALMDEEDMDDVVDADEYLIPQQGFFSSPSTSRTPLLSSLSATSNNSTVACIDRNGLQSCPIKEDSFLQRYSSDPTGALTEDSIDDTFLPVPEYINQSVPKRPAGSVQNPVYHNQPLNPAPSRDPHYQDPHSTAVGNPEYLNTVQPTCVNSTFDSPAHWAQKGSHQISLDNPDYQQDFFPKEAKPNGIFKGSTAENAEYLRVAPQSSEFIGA
Serine/threonine-protein kinase PRP4 homolog (Homo sapiens), sequence (Q13523 whole entry): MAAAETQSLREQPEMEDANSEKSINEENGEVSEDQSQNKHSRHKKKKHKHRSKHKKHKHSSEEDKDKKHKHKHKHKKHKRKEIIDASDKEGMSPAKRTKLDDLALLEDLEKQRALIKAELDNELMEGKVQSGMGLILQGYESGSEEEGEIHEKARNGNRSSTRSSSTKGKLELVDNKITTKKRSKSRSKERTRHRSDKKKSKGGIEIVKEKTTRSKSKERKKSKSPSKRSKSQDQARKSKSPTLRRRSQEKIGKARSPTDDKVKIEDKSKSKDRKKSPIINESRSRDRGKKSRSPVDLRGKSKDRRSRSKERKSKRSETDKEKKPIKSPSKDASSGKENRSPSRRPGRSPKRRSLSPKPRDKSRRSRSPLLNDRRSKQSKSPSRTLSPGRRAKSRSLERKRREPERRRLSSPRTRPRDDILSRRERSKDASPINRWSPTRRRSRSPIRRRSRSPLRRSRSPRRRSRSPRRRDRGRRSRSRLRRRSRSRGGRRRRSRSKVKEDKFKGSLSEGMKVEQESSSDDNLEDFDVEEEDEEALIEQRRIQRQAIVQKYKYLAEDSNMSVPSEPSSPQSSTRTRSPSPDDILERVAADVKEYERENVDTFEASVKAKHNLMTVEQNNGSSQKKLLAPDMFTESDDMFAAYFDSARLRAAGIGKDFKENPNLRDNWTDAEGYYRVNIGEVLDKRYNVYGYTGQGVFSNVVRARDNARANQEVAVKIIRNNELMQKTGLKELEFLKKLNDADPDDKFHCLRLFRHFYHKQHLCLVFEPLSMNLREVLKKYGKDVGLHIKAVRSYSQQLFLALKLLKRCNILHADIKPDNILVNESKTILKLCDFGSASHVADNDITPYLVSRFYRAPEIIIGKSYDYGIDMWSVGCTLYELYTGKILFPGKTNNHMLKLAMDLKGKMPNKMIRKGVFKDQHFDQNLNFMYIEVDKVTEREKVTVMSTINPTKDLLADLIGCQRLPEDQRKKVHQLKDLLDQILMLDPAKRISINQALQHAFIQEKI
Aurora kinase C (Homo sapiens), sequence (Q9UQB9 whole entry): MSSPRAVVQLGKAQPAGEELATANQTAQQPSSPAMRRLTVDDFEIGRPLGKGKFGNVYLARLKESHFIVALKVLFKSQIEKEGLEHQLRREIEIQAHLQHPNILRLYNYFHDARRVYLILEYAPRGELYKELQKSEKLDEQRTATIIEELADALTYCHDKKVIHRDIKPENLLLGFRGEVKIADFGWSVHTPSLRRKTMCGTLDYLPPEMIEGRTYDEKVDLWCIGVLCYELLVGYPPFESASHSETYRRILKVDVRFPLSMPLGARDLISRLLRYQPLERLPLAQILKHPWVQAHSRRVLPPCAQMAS
RAC-beta serine/threonine-protein kinase (Homo sapiens), sequence (P31751 whole entry): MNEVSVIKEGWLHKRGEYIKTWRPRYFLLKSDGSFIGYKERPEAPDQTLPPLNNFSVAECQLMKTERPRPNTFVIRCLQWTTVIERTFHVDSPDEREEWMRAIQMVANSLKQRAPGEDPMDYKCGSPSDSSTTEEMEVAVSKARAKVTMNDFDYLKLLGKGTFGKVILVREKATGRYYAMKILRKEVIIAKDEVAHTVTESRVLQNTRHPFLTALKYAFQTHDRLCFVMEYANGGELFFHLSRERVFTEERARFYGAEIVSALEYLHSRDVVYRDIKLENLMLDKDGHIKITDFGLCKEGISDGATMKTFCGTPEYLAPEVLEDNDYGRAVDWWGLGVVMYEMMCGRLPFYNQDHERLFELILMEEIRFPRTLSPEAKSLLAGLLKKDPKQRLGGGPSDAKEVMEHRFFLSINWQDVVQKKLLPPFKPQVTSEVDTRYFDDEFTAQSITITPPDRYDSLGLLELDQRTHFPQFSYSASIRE
5'-AMP-activated protein kinase catalytic subunit alpha-1 (Homo sapiens), sequence (Q13131 whole entry, looked up): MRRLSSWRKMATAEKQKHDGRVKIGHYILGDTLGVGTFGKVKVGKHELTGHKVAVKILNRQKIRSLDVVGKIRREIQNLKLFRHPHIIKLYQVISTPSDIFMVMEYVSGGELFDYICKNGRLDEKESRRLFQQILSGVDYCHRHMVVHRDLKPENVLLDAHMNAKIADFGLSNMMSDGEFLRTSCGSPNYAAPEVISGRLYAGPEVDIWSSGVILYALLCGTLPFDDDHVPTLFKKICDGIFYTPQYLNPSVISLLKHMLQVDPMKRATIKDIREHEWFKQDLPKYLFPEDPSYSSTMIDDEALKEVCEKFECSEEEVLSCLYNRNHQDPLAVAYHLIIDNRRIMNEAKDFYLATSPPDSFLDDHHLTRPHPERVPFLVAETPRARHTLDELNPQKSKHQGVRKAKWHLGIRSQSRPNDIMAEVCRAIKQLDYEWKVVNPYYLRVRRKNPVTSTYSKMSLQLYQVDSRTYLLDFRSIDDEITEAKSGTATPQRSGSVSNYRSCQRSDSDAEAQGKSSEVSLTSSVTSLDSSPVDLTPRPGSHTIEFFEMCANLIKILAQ
MAP kinase-interacting serine/threonine-protein kinase 2 (Homo sapiens), sequence (Q9HBH9 whole entry, looked up): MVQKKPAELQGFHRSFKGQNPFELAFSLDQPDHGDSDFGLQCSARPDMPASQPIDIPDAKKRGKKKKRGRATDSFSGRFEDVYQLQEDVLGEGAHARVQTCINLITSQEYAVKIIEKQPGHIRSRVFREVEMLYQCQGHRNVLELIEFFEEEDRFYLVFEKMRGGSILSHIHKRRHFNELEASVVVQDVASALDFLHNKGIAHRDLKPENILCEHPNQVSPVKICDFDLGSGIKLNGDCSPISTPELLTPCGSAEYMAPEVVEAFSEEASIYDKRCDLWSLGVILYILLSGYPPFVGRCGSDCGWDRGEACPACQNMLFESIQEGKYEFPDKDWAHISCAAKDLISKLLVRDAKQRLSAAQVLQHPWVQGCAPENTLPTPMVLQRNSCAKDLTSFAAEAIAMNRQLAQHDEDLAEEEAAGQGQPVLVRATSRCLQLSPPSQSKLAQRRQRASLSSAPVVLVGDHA
Leukocyte tyrosine kinase receptor (Homo sapiens), sequence (P29376 whole entry): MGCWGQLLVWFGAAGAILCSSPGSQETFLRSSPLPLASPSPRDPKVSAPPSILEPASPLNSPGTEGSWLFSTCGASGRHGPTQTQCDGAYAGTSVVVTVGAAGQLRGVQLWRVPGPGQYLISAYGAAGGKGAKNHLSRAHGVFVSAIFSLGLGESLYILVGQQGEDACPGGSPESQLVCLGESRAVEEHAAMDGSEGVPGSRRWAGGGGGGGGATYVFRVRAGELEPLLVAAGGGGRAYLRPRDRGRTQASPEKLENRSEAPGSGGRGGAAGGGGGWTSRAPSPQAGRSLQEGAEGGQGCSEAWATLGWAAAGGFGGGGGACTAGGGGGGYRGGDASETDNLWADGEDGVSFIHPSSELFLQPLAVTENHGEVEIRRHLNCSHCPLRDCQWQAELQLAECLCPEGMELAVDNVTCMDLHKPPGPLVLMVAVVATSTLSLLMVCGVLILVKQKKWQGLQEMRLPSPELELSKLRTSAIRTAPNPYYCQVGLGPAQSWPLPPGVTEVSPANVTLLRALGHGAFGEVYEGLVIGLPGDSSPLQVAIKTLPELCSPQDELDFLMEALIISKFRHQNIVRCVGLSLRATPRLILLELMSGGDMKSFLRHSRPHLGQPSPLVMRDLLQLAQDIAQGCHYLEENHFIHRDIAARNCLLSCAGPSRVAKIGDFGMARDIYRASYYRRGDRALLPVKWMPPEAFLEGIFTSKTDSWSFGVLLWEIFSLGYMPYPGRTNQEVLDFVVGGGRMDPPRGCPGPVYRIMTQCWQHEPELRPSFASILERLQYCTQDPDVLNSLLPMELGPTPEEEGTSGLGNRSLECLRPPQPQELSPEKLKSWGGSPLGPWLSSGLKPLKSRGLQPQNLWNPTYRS

`Cc1ccc(NC(=O)C2(C(=O)Nc3ccc(Nc4ncc(F)c(-c5cc(F)c6nc(C)n(C(C)C)c6c5)n4)cc3)CC2)cc1` gave a CL/F [1] of 33.3 mL/min/kg, an inhibition [2] of 40% and an inhibition [3] of 46%. For the same compound, the inhibition [4] was 79%, the inhibition [5] was 9% and the inhibition [6] was 5%. For the same compound, the inhibition [7] was 10%, the inhibition [8] was 34% and the inhibition [9] was 0%. It also gave an inhibition [10] of 35%, an inhibition [11] of 79% and an inhibition [12] of 0%. For the same compound, the inhibition [13] was 10%, the inhibition [14] was 0% and the inhibition [15] was 48%. The inhibition [16] was 73%, the inhibition [17] was 27% and the inhibition [18] was 66%. The inhibition [19] was 0% and the inhibition [20] was 7%.
In the case of `COc1cc2nccc(Oc3ccc(NC(=O)C4(C(=O)Nc5ccc(F)cc5)CC4)cc3)c2cc1OC` [CABOZANTINIB], the inhibition [21] is reported as “Active”.
